The source of these data is ChEMBL document CHEMBL4339256, “Antibacterial Salinaphthoquinones from a Strain of the Bacterium Salinispora arenicola Recovered from the Marine Sediments of St. Peter and St. Paul Archipelago, Brazil” (2019).

Activity calls are given as the source filed them.

The MIC is the smallest concentration in the dilution series that meets the test's criterion for growth inhibition.

Test [1] relates to Enterococcus faecalis. The test can be described thus: Antimicrobial activity against vancomycin-resistant Enterococcus faecalis ATCC 51212 assessed as inhibition of microbial growth incubated for 24 hrs by broth microdilution assay. The test is classed as functional. The essentials: (§1)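 Strains pre-grown on Mueller Hinton agar 24 h at 35 ± 2 °C aerobically; colonies suspended in 0.85% NaCl, then diluted in Mueller Hinton broth to a final 5 × 10^5 CFU/mL. Broth microdilution per CLSI (2015) with 2-fold serial compound dilutions; rifampicin positive control. Incubated as above; MIC read as lowest concentration with no visible growth.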
A general note: Broth dilution looks for growth in wells or tubes with falling amounts of substance.

The subject of test [2] is Enterococcus faecalis. The experiment in a line: Antimicrobial activity against Enterococcus faecalis ATCC 29212 assessed as inhibition of microbial growth incubated for 24 hrs by broth microdilution assay. The test is classed as functional. The essentials:
(§2)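 Strains first grown on Mueller Hinton agar 24 h at 35 ± 2 °C, aerobic. Colonies were suspended in sterile 0.85% (w/v) NaCl and diluted into Mueller Hinton broth to a final 5 × 10^5 CFU/mL. Broth microdilution followed CLSI (2015), with 2-fold serial dilutions of compound and rifampicin as positive control. Plates were incubated under the same conditions. MIC was read as the lowest concentration with no visible growth.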

Test [3] concerns Staphylococcus aureus. The experiment in a line: Antimicrobial activity against Staphylococcus aureus ATCC 29213 assessed as inhibition of microbial growth incubated for 24 hrs by broth microdilution assay. In kind it is functional. The essentials: as §2
Test [4] deals with Staphylococcus aureus. The test can be described thus: Antimicrobial activity against methicillin-resistant Staphylococcus aureus ATCC 43300 assessed as inhibition of microbial growth incubated for 24 hrs by broth microdilution assay. The test is classed as functional. In outline: as §1
In test [5] the test system is Escherichia coli. The experiment in a line: Antimicrobial activity against Escherichia coli ATCC 25922 assessed as inhibition of microbial growth incubated for 24 hrs by broth microdilution assay. In kind it is functional, organism-based. The essentials: as §2

As to `Cc1cc(C)c(=O)oc1-c1c(O)c(C)cc2c1C(=O)C(N)=CC2=O`, the MIC result in test [1], in test [3] and in test [4] was “inactive” in each case. For the same compound, in test [2] (ATCC 29212, 24 h), the MIC was 125 µg/mL.

For the compound `Cc1cc(C)c(=O)oc1-c1c(O)c(C)cc2c1C(=O)C=C(N)C2=O`, the minimum inhibitory concentration (MIC) in test [1] (ATCC 51212, 24 h) turned out to be 125 µg/mL; in test [2] (ATCC 29212, 24 h), 16 µg/mL; in test [3] (ATCC 29213, 24 h), 31 µg/mL; in test [4] (ATCC 43300, 24 h), 62 µg/mL. For the same compound, the MIC entry in test [5] was “inactive”.

Regarding `CO[C@H]1/C=C/O[C@@]2(C)Oc3c(C)c(O)c4c(O)c(c(/C=N/N5CCN(C)CC5)c(O)c4c3C2=O)NC(=O)/C(C)=C\C=C\[C@H](C)[C@H](O)[C@@H](C)[C@@H](O)[C@@H](C)[C@H](OC(C)=O)[C@@H]1C` [RIFAMPIN], the minimum inhibitory concentration (MIC) in test [1] (ATCC 51212, 24 h) is at most 0.03 µg/mL; in test [2] (ATCC 29212, 24 h), at most 0.03 µg/mL; in test [3] (ATCC 29213, 24 h), at most 0.03 µg/mL; in test [4] (ATCC 43300, 24 h) it was at most 0.03 µg/mL.

On to `Cc1cc2c(c(O)c1O)C(=O)C=C(N)C2=O`, for which the MIC entry in test [1], in test [5], in test [3] and in test [4] was “inactive” throughout. In addition, the minimal inhibitory concentration (MIC) in test [2] (ATCC 29212, 24 h) was 16 µg/mL.

As to `Cc1cc2c(c(C(=O)[C@@H](C)C3OC4[C@H](C)C(OC(=O)[C@H]4C)C3C)c1O)C(=O)C=C(N)C2=O` (stereo partly specified), the MIC entry in test [1], in test [2], in test [3] and in test [4] was “inactive” in each case.

As to `CC(=O)CC1(C)Oc2c(C)cc3c(c2C1=O)C(=O)C=C(N)C3=O` (stereo unspecified), the MIC in test [1] (ATCC 51212, 24 h) is 125 µg/mL; in test [2] (ATCC 29212, 24 h) it was 125 µg/mL; in test [3] (ATCC 29213, 24 h), 125 µg/mL; in test [4] (ATCC 43300, 24 h), 125 µg/mL.
